Laboratory results reported in ChEMBL document CHEMBL1811802, “Synthesis and significant cytostatic activity of 7-hetaryl-7-deazaadenosines” (J Med Chem, 2011).

Key:
SK-N-AS = assay: Cytotoxicity against human SK-N-AS cells after 3 days by MTT assay; type: functional, cell-based; conditions: 72 h
LNCaP = assay: Cytotoxicity against human LNCAP cells after 3 days by MTT assay; type: functional, cell-based; conditions: 72 h
MCF7 = assay: Cytotoxicity against human MCF7 cells after 3 days by MTT assay; type: functional, cell-based; conditions: MCF7, 72 h
[1] = Cytotoxicity against human NCI-H146 cells after 3 days by MTT assay; type: functional, cell-based; conditions: NCI-H146, 72 h
[2] = Cytotoxicity against mouse P388D1 cells after 3 days by MTT assay; type: functional, cell-based; conditions: P388D1, 72 h
[3] = Cytotoxicity against human MES-SA cells after 3 days by MTT assay; type: functional, cell-based; conditions: 72 h
[4] = Cytotoxicity against human CEM-DNR-bulk cells after 3 days by MTT assay; type: functional, cell-based; conditions: 72 h
CT26 = assay: Cytotoxicity against mouse CT26 cells after 3 days by MTT assay; type: functional, cell-based; conditions: CT26, 72 h
K562 [5] = assay: Cytotoxicity against human paclitaxel resistant K562 cells after 3 days by MTT assay; type: functional, cell-based; conditions: K562, 72 h
MDA-MB-231 = assay: Cytotoxicity against human MDA-MB-231 cells after 3 days by MTT assay; type: functional, cell-based; conditions: MDA-MB-231, 72 h
HeLa = assay: Cytotoxicity against human HeLa cells after 3 days by MTT assay; type: functional, cell-based; conditions: 72 h
BJ = assay: Cytotoxicity against human BJ cells after 3 days by MTT assay; type: cell-based; conditions: 72 h
HT-29 = assay: Cytotoxicity against human HT-29 cells after 3 days by MTT assay; type: functional, cell-based; conditions: HT-29, 72 h
SK-MEL-2 = assay: Cytotoxicity against human SK-MEL-2 cells after 3 days by MTT assay; type: functional, cell-based; conditions: SK-MEL-2, 72 h
HPAC = assay: Cytotoxicity against human HPAC cells after 3 days by MTT assay; type: functional, cell-based; conditions: 72 h
C6 = assay: Cytotoxicity against rat C6 cells after 3 days by MTT assay; type: functional, cell-based; conditions: C6, 72 h
BT-549 [6] = assay: Cytotoxicity against human BT549 cells after 3 days by MTT assay; type: functional, cell-based; conditions: BT-549, 72 h
K562 [7] = assay: Cytotoxicity against human K562 cells after 3 days by MTT assay; type: functional, cell-based; conditions: K562, 72 h
SK-OV-3 = assay: Cytotoxicity against human SKOV3 cells after 3 days by MTT assay; type: functional, cell-based; conditions: SK-OV-3, 72 h
L1210 = assay: Cytotoxicity against mouse L1210 cells after 3 days by MTT assay; type: functional, cell-based; conditions: L1210, 72 h
BV-173 = assay: Cytotoxicity against human BV173 cells after 3 days by MTT assay; type: functional, cell-based; conditions: BV-173, 72 h
EL4 = assay: Cytotoxicity against mouse EL4 cells after 3 days by MTT assay; type: functional, cell-based; conditions: EL4, 72 h
[8] = Cytotoxicity against human U87MG cells after 3 days by MTT assay; type: functional, cell-based, U-87MG ATCC; conditions: U-87 MG, 72 h
DU-145 = assay: Cytostatic activity against human DU145 cells after 5 days by SRB assay; type: functional; conditions: DU-145, 120 h
In short: (§1)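 Cells seeded per line density, overnight at 37 °C; day-zero plate TCA-fixed. 5-fold serial dilutions added, 5-day incubation; TCA fixation, 0.057% SRB in 1% acetic acid 30 min, dye dissolved in 10 mM Tris pH 10.5, A500. Growth relative to day-zero and untreated; GIC50 from sigmoidal dose–response fit; mean of two independent experiments.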

[9] = Cytostatic activity against human Hs578 cells after 5 days by SRB assay; type: functional; conditions: Hs578, 120 h; in short: as §1
NCI-H23 = assay: Cytostatic activity against human NCI-H23 cells after 5 days by SRB assay; type: functional; conditions: NCI-H23, 120 h; in short: as §1
HL-60 = assay: Cytotoxicity against human HL60 cells after 3 days by XTT assay; type: functional, cell-based; conditions: HL-60, 72 h
In short: (§2)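 Suspension-grown cell lines, 3-day compound incubation; viability read by XTT metabolic assay; IC50 averaged from four independent experiments.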

[10] = Cytotoxicity against human HeLaS3 cells after 3 days by XTT assay; type: functional, cell-based; conditions: HeLa S3, 72 h; in short: as §2
CCRF-CEM = assay: Cytotoxicity against human CCRF-CEM cells after 3 days by XTT assay; type: functional, cell-based; conditions: 72 h; in short: as §2
Adenosine kinase = Adenosine kinase (Homo sapiens, UniProt P55263); assay: Inhibition of human ADK using [3H]-adenosine by scintillation counting
Chain of Adenosine kinase (P55263 whole entry): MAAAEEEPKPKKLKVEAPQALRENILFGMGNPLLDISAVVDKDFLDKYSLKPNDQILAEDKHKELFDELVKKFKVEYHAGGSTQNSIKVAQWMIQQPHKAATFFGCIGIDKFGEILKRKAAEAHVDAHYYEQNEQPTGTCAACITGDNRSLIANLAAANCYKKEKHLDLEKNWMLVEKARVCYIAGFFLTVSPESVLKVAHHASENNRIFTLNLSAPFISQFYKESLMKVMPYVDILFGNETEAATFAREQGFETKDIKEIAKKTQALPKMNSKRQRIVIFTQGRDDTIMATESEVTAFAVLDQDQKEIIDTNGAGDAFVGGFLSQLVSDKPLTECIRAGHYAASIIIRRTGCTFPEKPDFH

HCT-116 = assay: Cytostatic activity against human HCT116 cells after 5 days by SRB assay; type: functional; conditions: HCT-116, 120 h; in short: as §1
PC-3 [11] = assay: Cytostatic activity against human PC3 cells after 5 days by SRB assay; type: functional; conditions: PC-3, 120 h; in short: as §1
MT4 = assay: Cytostatic activity against human MT4 cells after 5 days by SRB assay; type: functional; conditions: MT4, 120 h
A549 = assay: Cytostatic activity against human A549 cells after 5 days by SRB assay; type: functional; conditions: A549, 120 h; in short: as §1
BT-549 [12] = assay: Cytostatic activity against human BT549 cells after 5 days by SRB assay; type: functional; conditions: BT-549, 120 h; in short: as §1
[13] = Inhibition of RNA polymerase 2 in human HeLaScribe nuclear extracts after 1 hr; conditions: read-out: IC50
In short: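 HeLaScribe nuclear extract transcription with CMV(+) template DNA, 3 mM MgCl2, 400 μM CTP/GTP/UTP, 25 μM [33P]ATP. Inhibitor preincubated 5 min at 30 °C, then 1 h at 30 °C. Products run on 6% urea–polyacrylamide gel; full-length transcript quantified; IC50 is 50% product decrease.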

PC-3 [14] = assay: Cytotoxicity against human PC3 cells after 3 days by MTT assay; type: functional, cell-based; conditions: PC-3, 72 h

`Nc1ccn([C@@H]2O[C@H](CO)[C@@H](O)C2(F)F)c(=O)n1` [GEMCITABINE] showed an IC50 (SK-N-AS) of 1100 nM, an IC50 (LNCaP) of 512 nM and an IC50 (MCF7) of 149 nM. It also gave an IC50 [1] of 2780 nM, an IC50 [2] of 19 nM and an IC50 [3] of 5 nM. For the same compound, the IC50 [4] was 22 nM, the IC50 (CT26) was 6 nM and the IC50 (K562 [5]) was 6 nM. The IC50 (MDA-MB-231) was 245 nM, the IC50 (HeLa) was 4120 nM and the IC50 (BJ) was 9880 nM. It also gave an IC50 (HT-29) of 1530 nM, an IC50 (SK-MEL-2) of 7110 nM and an IC50 (HPAC) of 73 nM. It also gave an IC50 (C6) of 504 nM, an IC50 (BT-549 [6]) of 8 nM and an IC50 (K562 [7]) of 718 nM. It also gave an IC50 (SK-OV-3) of over 10000 nM, an IC50 (L1210) of 7 nM and an IC50 (BV-173) of 1 nM. For the same compound, the IC50 (EL4) was 7 nM and the IC50 [8] was 1490 nM.
`Nc1ncnc2c1c(-c1cccc3ccccc13)cn2[C@@H]1O[C@H](CO)[C@@H](O)[C@H]1O` showed a GI50 (DU-145) of over 10000 nM, a GI50 [9] of over 10000 nM and a GI50 (NCI-H23) of over 10000 nM. It also gave an IC50 (HL-60) of over 10000 nM, an IC50 [10] of over 10000 nM and an IC50 (CCRF-CEM) of over 10000 nM. It also gave an IC50 (Adenosine kinase) of over 10000 nM and a GI50 (HCT-116) of over 10000 nM.
In the case of `Nc1ncnc2c1c(-c1nccs1)cn2[C@@H]1O[C@H](CO)[C@@H](O)[C@H]1O`, the GI50 (PC-3 [11]) is reported as 42 nM, the GI50 [9] is reported as 15 nM and the GI50 (NCI-H23) is reported as 5 nM. It also gave an IC50 (HL-60) of 1610 nM, a GI50 (MT4) of 42 nM and an IC50 [10] of 40 nM. It also gave an IC50 (CCRF-CEM) of 20 nM and a GI50 (HCT-116) of 93 nM.
Compound `Nc1ncnc2c1c(-c1ccc3ccccc3c1)cn2[C@@H]1O[C@H](CO)[C@@H](O)[C@H]1O` has a GI50 (DU-145) of 1050 nM, a GI50 [9] of 2160 nM and a GI50 (NCI-H23) of 5350 nM. The IC50 (HL-60) was over 10000 nM, the IC50 [10] was over 10000 nM and the IC50 (CCRF-CEM) was over 10000 nM. The IC50 (Adenosine kinase) was over 5000 nM and the GI50 (HCT-116) was 5670 nM.
For `Nc1ncnc2c1c(-c1ccc[nH]1)cn2[C@@H]1O[C@H](CO)[C@@H](O)[C@H]1O`, the GI50 (A549) was 160 nM, the GI50 (PC-3 [11]) was 87.8 nM and the GI50 [9] was 113 nM. It also gave a GI50 (NCI-H23) of 333 nM, an IC50 (HL-60) of 2040 nM and an IC50 [10] of 1040 nM. For the same compound, the GI50 (BT-549 [12]) was 129 nM, the IC50 (CCRF-CEM) was 160 nM and the GI50 (HCT-116) was 65.2 nM.
Work on `Nc1ncnc2c1c(-c1ccco1)cn2[C@@H]1O[C@H](COP(=O)(O)OP(=O)(O)OP(=O)(O)O)[C@@H](O)[C@H]1O` yielded an IC50 [13] of 148000 nM.
`Nc1ncnc2c1c(-c1cc3ccccc3o1)cn2[C@@H]1O[C@H](CO)[C@@H](O)[C@H]1O` gave a GI50 (A549) of 7020 nM, a GI50 (PC-3 [11]) of 6290 nM and a GI50 [9] of 6730 nM. The GI50 (NCI-H23) was 5400 nM, the IC50 (HL-60) was over 10000 nM and the GI50 (MT4) was 4800 nM. It also gave an IC50 [10] of over 10000 nM, a GI50 (BT-549 [12]) of over 10000 nM and an IC50 (CCRF-CEM) of 3950 nM. For the same compound, the IC50 (Adenosine kinase) was over 10000 nM and the GI50 (HCT-116) was 3740 nM.
`Nc1ncnc2c1c(-c1cccs1)cn2[C@@H]1O[C@H](COP(=O)(O)OP(=O)(O)OP(=O)(O)O)[C@@H](O)[C@H]1O` showed an IC50 [13] of 54000 nM.
`Nc1ncnc2c1c(-c1cc[nH]c1)cn2[C@@H]1O[C@H](CO)[C@@H](O)[C@H]1O` showed an IC50 (SK-N-AS) of over 10000 nM, an IC50 (LNCaP) of 21 nM and an IC50 (MCF7) of 6310 nM. The GI50 (A549) was 5.3 nM, the IC50 [1] was over 10000 nM and the IC50 [2] was 10 nM. It also gave an IC50 [3] of 81 nM, an IC50 [4] of 8 nM and a GI50 (PC-3 [11]) of 29 nM. It also gave an IC50 (CT26) of 17 nM, an IC50 (K562 [5]) of 9 nM and an IC50 (MDA-MB-231) of 27 nM. It also gave a GI50 [9] of 4.4 nM, an IC50 (HeLa) of 40 nM and an IC50 (BJ) of 6090 nM. The GI50 (NCI-H23) was 33 nM, the IC50 (HT-29) was 4050 nM and the IC50 (SK-MEL-2) was 8710 nM. It also gave an IC50 (HL-60) of 840 nM, a GI50 (MT4) of 24 nM and an IC50 (HPAC) of 68 nM. The IC50 (C6) was 3680 nM, the IC50 [10] was 70 nM and the IC50 (BT-549 [6]) was 6 nM. It also gave an IC50 (K562 [7]) of 33 nM, an IC50 (SK-OV-3) of over 10000 nM and an IC50 (L1210) of 84 nM. For the same compound, the GI50 (BT-549 [12]) was 8 nM, the IC50 (CCRF-CEM) was 110 nM and the IC50 (PC-3 [14]) was over 10000 nM. The IC50 (BV-173) was 4 nM, the IC50 (Adenosine kinase) was over 5000 nM and the GI50 (HCT-116) was 5.9 nM. The IC50 (EL4) was 9420 nM and the IC50 [8] was over 10000 nM.
`Nc1ncnc2c1c(-c1ncc[nH]1)cn2[C@@H]1O[C@H](CO)[C@@H](O)[C@H]1O` gave a GI50 (PC-3 [11]) of 1 nM, a GI50 [9] of 1 nM and a GI50 (NCI-H23) of 6 nM. It also gave an IC50 (HL-60) of 100 nM, a GI50 (MT4) of 49 nM and an IC50 [10] of 440 nM. It also gave an IC50 (CCRF-CEM) of 70 nM, an IC50 (Adenosine kinase) of over 5000 nM and a GI50 (HCT-116) of 2 nM.
In the case of `Nc1ncnc2c1c(-c1c[nH]nn1)cn2[C@@H]1O[C@H](CO)[C@@H](O)[C@H]1O`, the GI50 (PC-3 [11]) is reported as 5 nM, the GI50 [9] is reported as 3 nM and the GI50 (NCI-H23) is reported as 4 nM. The IC50 (HL-60) was 310 nM, the GI50 (MT4) was 18 nM and the IC50 [10] was 90 nM. It also gave an IC50 (CCRF-CEM) of 60 nM and a GI50 (HCT-116) of 4 nM.
